# Assay results pooled from the literature.
# Protocols differ between the studies behind these lines.
# ABL1 Q252H phosphorylated: Tyrosine-protein kinase ABL1, phosphorylated (ABL1, Homo sapiens, UniProt P00519, Q252H)
# ABL1 M351T phosphorylated: Tyrosine-protein kinase ABL1, phosphorylated (ABL1, Homo sapiens, UniProt P00519, M351T)
# ABL1 F317L phosphorylated: Tyrosine-protein kinase ABL1, phosphorylated (ABL1, Homo sapiens, UniProt P00519, F317L)
# ABL1 non-phosphorylated: Tyrosine-protein kinase ABL1, non-phosphorylated (ABL1, Homo sapiens, UniProt P00519)
# ABL1 F317I non-phosphorylated: Tyrosine-protein kinase ABL1, non-phosphorylated (ABL1, Homo sapiens, UniProt P00519, F317I)
# ABL1 F317L non-phosphorylated: Tyrosine-protein kinase ABL1, non-phosphorylated (ABL1, Homo sapiens, UniProt P00519, F317L)
# ABL1 Q252H non-phosphorylated: Tyrosine-protein kinase ABL1, non-phosphorylated (ABL1, Homo sapiens, UniProt P00519, Q252H)
# ABL1 M351T: Tyrosine-protein kinase ABL1 (ABL1, Homo sapiens, UniProt P00519, M351T)
# ABL1 T315I phosphorylated: Tyrosine-protein kinase ABL1, phosphorylated (ABL1, Homo sapiens, UniProt P00519, T315I)
# ABL1 phosphorylated: Tyrosine-protein kinase ABL1, phosphorylated (ABL1, Homo sapiens, UniProt P00519)
# ABL1 H396P phosphorylated: Tyrosine-protein kinase ABL1, phosphorylated (ABL1, Homo sapiens, UniProt P00519, H396P)
Compound,target,read-out,method,concentration,remaining binding
O=C(c1ccc(Nc2ncc(Cl)c(-c3ccc(Cl)s3)n2)cc1)N1CCC(N2CCCC2)CC1,"Tyrosine-protein kinase ABL1, non-phosphorylated (ABL1, Homo sapiens, UniProt P00519, T315I)",binding,competition with immobilised ligand,1 µM,0%
Cc1nc(Cc2cccc(C(F)(F)F)c2)sc1-c1ccc(C(N)=O)nc1,ABL1 Q252H phosphorylated,cell-free assay,competition with immobilised ligand,1 µM,100%
CCN1CCN(Cc2ccc(C(=O)Nc3ccc(C)c(Oc4ccc5c(c4)CC(=O)N5)c3)cc2C(F)(F)F)CC1,ABL1 M351T phosphorylated,binding,competition with immobilised ligand,1 µM,55%
Cc1cnn2ncc(-c3ccnc(N(C)C)n3)c2c1,"Tyrosine-protein kinase ABL1 (ABL1, Homo sapiens, UniProt P00519, Q252H)",binding,,1 µM,100%
CN([C@@H]1CCc2c(CC(=O)O)c3ccccc3n2C1)S(=O)(=O)c1ccc(F)cc1,ABL1 F317L phosphorylated,cell-free assay,competition with immobilised ligand,1 µM,92%
C[C@@H]1CCN(c2nccc(-c3cnn4ncccc34)n2)C1,ABL1 non-phosphorylated,binding,,1 µM,81%
C=CC(=O)N1CCC(C(=O)NCC(=O)N2CCN(c3nc(-c4cnc(N)nc4C(F)F)nc(N4CCOCC4)n3)CC2)CC1,ABL1 F317I non-phosphorylated,binding,competition with immobilised ligand,1 µM,100%
O=C(Nc1c[nH]nc1C(=O)NC1CCNCC1)c1cc(F)cc(F)c1,ABL1 F317L non-phosphorylated,binding,competition with immobilised ligand,1 µM,100%
CCC(=O)N[C@@H]1CC[C@H](C(=O)N(C)c2ccc(-c3nc4ccccc4o3)cc2)C1,ABL1 Q252H non-phosphorylated,cell-free assay,competition with immobilised ligand,1 µM,77%
O=C(c1ccc(Nc2nccc(-c3cc4ccccc4s3)n2)cc1)N1CCC(N2CCCC2)CC1,ABL1 non-phosphorylated,binding,competition with immobilised ligand,1 µM,18%
N[C@@H]1CCN(c2nccc(-c3cnn4ncccc34)n2)C1,"Tyrosine-protein kinase ABL1 (ABL1, Homo sapiens, UniProt P00519, Y253F)",binding,,1 µM,62%
O=C(c1ccc(Nc2ncc(Cl)c(-c3cc4ccccc4s3)n2)cc1)N1CCC(N2CCCC2)CC1,ABL1 F317L non-phosphorylated,binding,competition with immobilised ligand,1 µM,63%
CC1CCCN1c1nccc(-c2cnn3ncccc23)n1 (stereo not shown),ABL1 M351T,binding,,1 µM,98%
CC(=O)N1CCC(c2ccc(C(=O)NC(=N)N)cc2C(F)(F)F)CC1,ABL1 T315I phosphorylated,cell-free assay,competition with immobilised ligand,1 µM,95%
C[C@@H](c1ccc(-n2cnc3c(N)ncnc32)cc1)N1CCc2nn(C)c(Cc3ccccc3)c2C1=O,ABL1 phosphorylated,binding,competition with immobilised ligand,0.1 µM,90%
O=C(NCCCN1CCOCC1)c1ccc(Nc2ncc(Cl)c(-c3ccc(Cl)s3)n2)cc1,ABL1 H396P phosphorylated,binding,competition with immobilised ligand,1 µM,32%
CNC(=O)[C@@H]1CC[C@@H](n2c(-c3ccc4cnccc4c3)nc3ccc(C(=O)NCc4cccc(C(N)=O)c4)cc32)C1,ABL1 H396P phosphorylated,binding,competition with immobilised ligand,1 µM,100%
CN1CCN(c2ccc(Nc3nccc(-c4cccc([N+](=O)[O-])c4)n3)cc2C(F)(F)F)CC1,ABL1 M351T,binding,,10 µM,2.7%
F[C@@H]1CCN(c2nccc(-c3cnn4ncccc34)n2)C1,ABL1 phosphorylated,binding,,1 µM,79%
O=C(NCCCN1CCOCC1)c1ccc(Nc2nccc(-c3cc4ccccc4s3)n2)cc1,ABL1 Q252H non-phosphorylated,binding,competition with immobilised ligand,1 µM,34%
COc1cnc(Nc2cccc(S(N)(=O)=O)c2)nc1N1CCN(c2ccccc2)C(=O)C1,ABL1 F317L phosphorylated,binding,competition with immobilised ligand,1 µM,97%
c1cnn2ncc(-c3ccnc(N4CCC45COC5)n3)c2c1,ABL1 non-phosphorylated,binding,,1 µM,68%
COc1ncc2cc3ccccc3nc2c1C#N,"Tyrosine-protein kinase ABL1, phosphorylated (ABL1, Homo sapiens, UniProt P00519, F317I)",cell-free assay,competition with immobilised ligand,5 µM,100%
c1cncc(-c2cccc(Nc3nccc(NC4CCCCC4)n3)c2)c1,ABL1 non-phosphorylated,binding,competition with immobilised ligand,10 µM,35%
O=C(NCC1CCOCC1)c1n[nH]cc1NC(=O)c1c(F)cccc1F,"Tyrosine-protein kinase ABL1, phosphorylated (ABL1, Homo sapiens, UniProt P00519, E255K)",binding,competition with immobilised ligand,1 µM,88%
COc1ccnn2ncc(-c3ccnc(N(C)C)n3)c12,"Tyrosine-protein kinase ABL1 (ABL1, Homo sapiens, UniProt P00519, F317L)",binding,,1 µM,85%
CN(c1ccnc(CNc2nc(Nc3ccc4c(c3)CC(=O)N4)ncc2C(F)(F)F)n1)S(C)(=O)=O,ABL1 phosphorylated,cell-free assay,competition with immobilised ligand,1 µM,40%
COC(=O)Nc1nc2ccc(C(=O)c3ccccc3)cc2[nH]1,ABL1 non-phosphorylated,cell-free assay,competition with immobilised ligand,10 µM,2%
CNCc1ccccc1-c1csc([C@@H](C)Nc2nc(C)nc3cc(OC)c(OC)cc23)c1,ABL1 F317I non-phosphorylated,binding,competition with immobilised ligand,1 µM,100%
COc1cnc(Nc2cccc(S(N)(=O)=O)c2)nc1N1CCN(c2ccccc2)CC1,ABL1 H396P phosphorylated,binding,competition with immobilised ligand,1 µM,87%
C[C@H](c1ccc(F)cc1)N(Cc1cccc(C(=O)O)c1)C(=O)c1cnc2ccccc2c1,ABL1 T315I phosphorylated,cell-free assay,competition with immobilised ligand,1 µM,75%
Cc1cnc(Nc2ccc(C(=O)N3CCC(N4CCCC4)CC3)cc2)nc1-c1cc2ccccc2s1,ABL1 M351T phosphorylated,binding,competition with immobilised ligand,1 µM,1.4%
CCS(=O)(=O)c1cc2cc(C[C@](O)(CC(C)(C)c3ccc(F)cc3C(N)=O)C(F)(F)F)[nH]c2cn1,ABL1 F317L phosphorylated,cell-free assay,competition with immobilised ligand,1 µM,90%
Nc1ncc2c(n1)-c1c([nH]c3ccc(C#CC4CC4)cc13)CCCC2,ABL1 Q252H phosphorylated,binding,competition with immobilised ligand,1 µM,94%
